Data reported in ChEMBL document CHEMBL4325822, “Discovery of a tetrazolyl β-carboline with in vitro and in vivo osteoprotective activity under estrogen-deficient conditions” (Medchemcomm, 2018).
The source made the active and inactive calls. No cut-off for these calls is given here.

Key:
Calvarial osteoblast [1] = assay: Cytotoxicity against Sprague-Dawley rat calvarial osteoblasts assessed as reduction in cell viability at 0.000001 to 1 uM after 48 hrs by MTT assay; format: cell-based
Method in brief: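 Osteoblasts came from pooled calvaria of 1-2-day-old Sprague-Dawley pups, isolated by sequential dispase/collagenase digestion. Cells were exposed to compound at 1 pM to 1 µM for 48 h, and viability was measured by MTT.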

[2] = Induction of osteoblast differentiation in Sprague-Dawley rat calvarial osteoblasts assessed as alkaline phosphatase activity at 10 nM after 48 hrs using PNPP as substrate by spectrophotometric method relative to control; format: functional
Method in brief: (§1)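 Calvarial osteoblasts at 2 × 10³ cells/well. Treated 48 h with varied concentrations in differentiation medium (5% charcoal-treated FBS, 10 mM β-glycerophosphate, 50 µg·mL⁻¹ ascorbic acid). Total ALP read with PNPP substrate at 405 nm. Cell-free wells check for compound interference with substrate or absorbance.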

Calvarial osteoblast [3] = assay: Increase in OCN protein expression in Sprague-Dawley rat calvarial osteoblasts at 10 nM after 48 hrs by Western blot analysis; format: functional, cell-based
Method in brief: (§2)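 Rat calvarial osteoblasts at 60-70% confluence were treated 48 h. Whole-cell lysates were blotted, blocked in 5% milk, and probed with primary antibody overnight at 4 °C, then with HRP secondary and ECL detection. Densitometry was normalized to β-actin; fold change versus untreated cells, three independent experiments, mean ± SEM.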

[4] = Increase in Runx2 mRNA expression in Sprague-Dawley rat calvarial osteoblasts at 10 nM by RT-PCR method relative to control; format: functional, Calvarial osteoblast
Calvarial osteoblast [5] = assay: Osteogenic activity in Sprague-Dawley rat calvarial osteoblasts assessed as mineralized nodule formation at 10 nM after 21 days by alizarin red-S staining based light microscopic method; format: functional, cell-based
Method in brief: (§3)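 Osteoblasts at 10,000–15,000 cells/cm² in duplicate plates, 21 days in differentiation medium, medium changed every 48 h. Cells fixed in 4% PFA, stained with alizarin red-S (40 mM, pH 4.5, 30 min) and photographed. Stain extracted with 10% acetic acid, pH brought to 4.5 with ammonium hydroxide, read at 405 nm, normalized to cell number.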

Calvarial osteoblast [6] = assay: Osteogenic activity in Sprague-Dawley rat calvarial osteoblasts assessed as mineralized nodule formation at 10 nM after 21 days by alizarin red-S staining based colorimetric method; format: functional; method in brief: as §3
[7] = Increase in BMP2 mRNA expression in Sprague-Dawley rat calvarial osteoblasts at 10 nM by RT-PCR method relative to control; format: functional, Calvarial osteoblast
Method in brief: (§4)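 Primary calvarial osteoblasts were lysed in TRIzol after treatment, and total RNA was extracted. Transcripts were quantified by real-time PCR using the comparative CT (ΔΔCT) method.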

Calvarial osteoblast [8] = assay: Increase in Runx2 protein expression in Sprague-Dawley rat calvarial osteoblasts at 10 nM after 48 hrs by Western blot analysis; format: functional, cell-based
Method in brief: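 Rat calvarial osteoblasts (pooled 1–2-day pups, collagenase/dispase digests) at 60–70% confluence treated 48 h. Whole-cell lysates immunoblotted with primary antibody overnight at 4 °C, then HRP secondary, with ECL detection. Densitometry gives fold change normalized to β-actin versus untreated cells. Mean ± SEM of three independent experiments.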

[9] = Induction of osteoblast differentiation in Sprague-Dawley rat calvarial osteoblasts assessed as alkaline phosphatase activity after 48 hrs using PNPP as substrate by spectrophotometric method; format: functional, cell-based; details: Rattus norvegicus, Sprague-Dawley, Calvarial osteoblast, 48 h; read-out: EC50; method in brief: as §1
[10] = Increase in OCN mRNA expression in Sprague-Dawley rat calvarial osteoblasts at 10 nM by RT-PCR method relative to control; format: functional, Calvarial osteoblast; method in brief: as §4
Calvarial osteoblast [11] = assay: Increase in BMP2 protein expression in Sprague-Dawley rat calvarial osteoblasts at 10 nM after 48 hrs by Western blot analysis; format: functional, cell-based; method in brief: as §2
[12] = Induction of osteoblast differentiation in Sprague-Dawley rat calvarial osteoblasts assessed as alkaline phosphatase activity at 1 nM after 48 hrs using PNPP as substrate by spectrophotometric method relative to control; format: functional; method in brief: as §1
Rattus norvegicus [13] = assay: Antiosteoporotic activity in Sprague-Dawley rat model of OVX-induced bone loss assessed as increase in femoral bone strength by measuring energy at 100 ug/kg, sc administered 5 days/week for 12 weeks by 3 point bending test (reference value: 46.27 +/- 4.36 mJ); format: functional
Rattus norvegicus [14] = assay: (§5) Antiosteoporotic activity in Sprague-Dawley rat model of OVX-induced bone loss assessed as protection against microarchitectural deterioration by measuring trabecular number at 100 ug/kg, sc administered 5 days/week for 12 weeks by microcomputed tomographic analysis (reference value: 0.56 +/- 0.06 /millimeter); format: functional
Method in brief: (§6)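 Adult female Sprague-Dawley rats were ovariectomized and left 12 weeks to become osteopenic. They then received 12 weeks of once-daily oral gavage (1% gum acacia vehicle) or subcutaneous estradiol, five days a week. Femurs were collected at sacrifice and scanned by micro-CT for BMD and trabecular microarchitecture. Ten rats per group; mean ± SEM.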

Rattus norvegicus [15] = assay: Antiosteoporotic activity in Sprague-Dawley rat model of OVX-induced bone loss assessed as decrease in serum CTX level at 100 ug/kg, sc administered 5 days/week for 12 weeks by ELISA; format: functional, organism-based
Method in brief: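 Ovariectomy model as above: 12 weeks of osteopenia, then 12 weeks of daily gavage or subcutaneous estradiol. Serum was separated at autopsy, and CTX and PINP were measured by ELISA kits.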

[16] = molecular target: T1, I-kappa-B kinase (Rattus norvegicus) (UniProt Q9QY78+G3V926+Q6TMG5); assay: Inhibition of IKK in Sprague-Dawley rat calvarial osteoblasts assessed as reduction in TNFalpha-induced NFkB signaling by measuring ratio of cytosolic p65 level to beta-actin level at 10 nM after 24 hrs by Western blot analysis (reference value: 0.99); format: cell-based; details: Calvarial osteoblast
[17] = molecular target: T1, I-kappa-B kinase (Rattus norvegicus); assay: Inhibition of IKK in TNFalpha-simulated Sprague-Dawley rat calvarial osteoblasts assessed as ratio of IkBalpha level to beta-actin level at 10 nM after 24 hrs by Western blot analysis (reference value: 0.78); format: cell-based; details: Calvarial osteoblast
Method in brief: (§7)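 Primary osteoblasts from pooled calvaria of 1-2 day SD rat pups (sequential dispase/collagenase digestion) were grown to 60-70% confluence. They were treated with 17β-estradiol 10 nM in the presence of TNFα 10 ng·ml⁻¹ for 24 h. Whole-cell lysates were immunoblotted, and bands were detected by ECL. Densitometry was normalised to β-actin.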

Rattus norvegicus [18] = assay: as §5, with “structural model index” for “trabecular number”, “2.07” for “0.56”, “0.06)” for “0.06 /millimeter)”; format: functional
Rattus norvegicus [19] = assay: Antiosteoporotic activity in Sprague-Dawley rat model of OVX-induced bone loss assessed as mineral apposition rate at 100 ug/kg, sc administered 5 days/week for 12 weeks by microcomputed tomographic analysis (reference value: 0.169 +/- 0.004 umeter/day); format: functional
Method in brief: (§8)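 Female Sprague-Dawley rats, 10-12 weeks old, ten per group, were ovariectomized and left 12 weeks for osteopenia. They were then dosed once daily by oral gavage for 12 weeks in 1% gum acacia vehicle. The estradiol arm received 100 µg·kg⁻¹ subcutaneously five days a week. Tetracycline and calcein were given intraperitoneally at 20 mg·kg⁻¹ each. Femur cross-sections (50 µm) were imaged by fluorescence microscopy for MAR and BFR.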

[20] = molecular target: T1, I-kappa-B kinase (Rattus norvegicus); assay: Inhibition of IKK in TNFalpha-simulated Sprague-Dawley rat calvarial osteoblasts assessed as ratio of Bcl2 level to beta-actin level at 10 nM after 24 hrs by Western blot analysis (reference value: […]); format: cell-based; details: Calvarial osteoblast
Rattus norvegicus [21] = assay: Antiosteoporotic activity in Sprague-Dawley rat model of OVX-induced bone loss assessed as increase in femoral bone strength by measuring stiffness at 100 ug/kg, sc administered 5 days/week for 12 weeks by 3 point bending test (reference value: 122.07 +/- 12.18 N/mm); format: functional
Rattus norvegicus [22] = assay: as §5, with “bone pattern factor” for “number”, “10.81” for “0.56”, “0.68” for “0.06”; format: functional; method in brief: as §6
[23] = Toxicity in Sprague-Dawley rat model of OVX-induced bone loss assessed as luminal area at 100 ug/kg, sc for 12 weeks (reference value: 0.01 +/- 0.0004 mm2); format: organism-based; details: in vivo, 0.1 mg/kg, 2016 h
[24] = molecular target: T1, I-kappa-B kinase (Rattus norvegicus); assay: Inhibition of IKK in Sprague-Dawley rat calvarial osteoblasts assessed as reduction in TNFalpha-induced NFkB nuclear translocation at 10 nM after 24 hrs by immunofluorescence assay; format: cell-based; details: Calvarial osteoblast
Method in brief: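 Primary rat osteoblasts on chamber slides given TNFα (10 ng·ml⁻¹) for 24 h, with or without treatment. Then 4% PFA fixation, 0.1% Triton X-100, anti-NF-κB overnight, and Cy3 anti-rabbit secondary. Fluorescence imaged at excitation 552 nm, emission 570 nm.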

[25] = molecular target: T1, I-kappa-B kinase (Rattus norvegicus); assay: Inhibition of IKK in TNFalpha-simulated Sprague-Dawley rat calvarial osteoblasts assessed as ratio of Bcl-xL level to beta-actin level at 10 nM after 24 hrs by Western blot analysis (reference value: 0.69); format: cell-based; details: Calvarial osteoblast; method in brief: as §7
[26] = Toxicity in Sprague-Dawley rat model of OVX-induced bone loss assessed as total uterine area at 100 ug/kg, sc for 12 weeks (reference value: 0.11 +/- 0.003 mm2); format: organism-based; details: in vivo, 0.1 mg/kg, 2016 h
[27] = molecular target: T1, I-kappa-B kinase (Rattus norvegicus); assay: Inhibition of IKK in TNFalpha-simulated Sprague-Dawley rat calvarial osteoblasts assessed as ratio of Bax level to beta-actin level at 10 nM after 24 hrs by Western blot analysis (reference value: 1.25); format: cell-based; details: Calvarial osteoblast; method in brief: as §7
[28] = molecular target: T1, I-kappa-B kinase (Rattus norvegicus); assay: Inhibition of IKK in Sprague-Dawley rat calvarial osteoblasts assessed as reduction in TNFalpha-induced NFkB signaling by measuring ratio of nuclear p65 level to beta-actin level at 10 nM after 24 hrs by Western blot analysis (reference value: 2.97); format: cell-based; details: Calvarial osteoblast
Rattus norvegicus [29] = assay: as §5, with “ratio of bone volume/[…]” for “trabecular number”, “4.68” for “0.56”, “0.58%)” for “0.06 /millimeter)”; format: functional
[30] = Toxicity in Sprague-Dawley rat model of OVX-induced bone loss assessed as luminal epithelial height at 100 ug/kg, sc for 12 weeks (reference value: 27.29 +/- 0.96 umeter); format: organism-based; details: in vivo, 0.1 mg/kg, 2016 h
[31] = Toxicity in Sprague-Dawley rat model of OVX-induced bone loss assessed as uterine weight at 100 ug/kg, sc for 12 weeks (reference value: 0.12 +/- 0.02 g); format: organism-based; details: in vivo, 0.1 mg/kg, 2016 h
[32] = molecular target: T1, I-kappa-B kinase (Rattus norvegicus); assay: Inhibition of IKK in Sprague-Dawley rat calvarial osteoblasts assessed as reduction in TNFalpha-induced beta-catenin degradation by measuring ratio of beta-catenin level to beta-actin level at 10 nM after 24 hrs by Western blot analysis (reference value: 0.32); format: cell-based; details: Calvarial osteoblast; method in brief: as §7
[33] = molecular target: T1, I-kappa-B kinase (Rattus norvegicus); assay: Inhibition of IKK in Sprague-Dawley rat calvarial osteoblasts assessed as reduction in TNFalpha-induced IkBalpha phosphorylation by measuring ratio of phosphorylated IkBalpha level to beta-actin level at 10 nM after 24 hrs by Western blot analysis (reference value: 2.32); format: cell-based; details: Calvarial osteoblast; method in brief: as §7
Rattus norvegicus [34] = assay: as §5, with “separation” for “number”, “1.31” for “0.56”, “millimeter)” for “/millimeter)”; format: functional; method in brief: as §6
Rattus norvegicus [35] = assay: Antiosteoporotic activity in Sprague-Dawley rat model of OVX-induced bone loss assessed as bone formation rate at 100 ug/kg, sc administered 5 days/week for 12 weeks by microcomputed tomographic analysis (reference value: 0.171 +/- 0.005 um3/um2/day); format: functional; method in brief: as §8
[36] = Induction of osteoblast differentiation in Sprague-Dawley rat calvarial osteoblasts assessed as alkaline phosphatase activity at 100 nM after 48 hrs using PNPP as substrate by spectrophotometric method relative to control; format: functional; method in brief: as §1
[37] = Induction of osteoblast differentiation in Sprague-Dawley rat calvarial osteoblasts assessed as alkaline phosphatase activity at 10 pM after 48 hrs using PNPP as substrate by spectrophotometric method relative to control; format: functional; method in brief: as §1

CCOC(=O)c1cc2c([nH]c3ccccc32)c(C(NCc2ccc(OC)cc2)c2nnnn2C(C)(C)C)n1 (stereo not given)
Activity (Calvarial osteoblast [1]): Non-Toxic
Emax at 0.01 µM [2]: 75%
Activity (Calvarial osteoblast [3]): Active
fold change (FC) [4]: 1.8 - 4.6
Activity (Calvarial osteoblast [5]): Active
Activity (Calvarial osteoblast [6]): 52%
fold change (FC) [7]: 1.8 - 4.6
Activity (Calvarial osteoblast [8]): Active
EC50 [9]: 1200 nM
fold change (FC) [10]: 1.8 - 4.6
Activity (Calvarial osteoblast [11]): Active

COC(=O)c1cc2c([nH]c3ccccc32)c(C=O)n1
Emax at 0.001 µM [12]: 24%
EC50 [9]: 545 nM

C[C@]12CC[C@@H]3c4ccc(O)cc4CC[C@H]3[C@@H]1CC[C@@H]2O [ESTRADIOL]
Activity (Rattus norvegicus [13]): 62.77 mJ
Activity (Rattus norvegicus [14]): 1.55 /millimeter
Activity (Rattus norvegicus [15]): inactive
Ratio [16]: 1.45
Ratio [17]: 0.66
Activity_index (Rattus norvegicus [18]): 1.6
Activity (Rattus norvegicus [19]): 1.06 micrometer/day
Ratio [20]: 1.45
Activity (Rattus norvegicus [21]): 171.75 N/mm
Activity (Rattus norvegicus [22]): 5.99 /millimeter
Activity [23]: 0.054 mm2
inhibition [24]: Active
Ratio [25]: 0.9
Activity [26]: 0.87 mm2
Ratio [27]: 0.65
Ratio [28]: 1.41
Ratio (Rattus norvegicus [29]): 11.09%
Activity [30]: 17.8 um
Activity [31]: 0.45 g
Ratio [32]: 0.81
Ratio [33]: 1.26
Activity (Rattus norvegicus [34]): 0.68 mm
Activity (Rattus norvegicus [35]): 1.04 um3/um2/day

CCOC(=O)c1cc2c([nH]c3ccccc32)c(C(c2nnnn2C(C)(C)C)N2CCN(CC)CC2)n1 (stereo not given)
EC50 [9]: 936 nM
Emax at 0.1 µM [36]: 14%

COC(=O)c1cc2c([nH]c3ccccc32)c(C(c2nnnn2C2CCCCC2)N2CCN(C)CC2)n1 (stereo not given)
EC50 [9]: 530 nM
Emax at 10 pM [37]: 30%
